# Rows were chosen to be rich in hits. Some 4.5% of all compounds tested hit in one or more screens of this group.
# OX1R antag-1: OX1R (HCRTR1) antagonists, primary screen, fluorescence, CHO/OX1R cells, Fluo-8 calcium, orexin A; Orexin/Hypocretin receptor type 1 (Homo sapiens), O43613; Fluo-8 calcium fluorescence; inhibition, % at 5 µM; hit rate 0.43% among 330,000; AID 434989, 2010;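 active means inhibition above its plate's threshold, mean inhibition of all tested compounds on the plate plus 3 SD, cut at about 37% in these data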;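 further: 0% = orexin A challenge wells and 100% = SB-334867-A antagonist wells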
# CHO parental Ca: ATP-evoked calcium signal inhibitors, parental CHO, primary screen, counter-screen for OX1R antagonist project, cell-based, fluorescence, Fluo-8 calcium dye; inhibition, % at 5.6 µM; parental CHO-K1, ATP-induced calcium, Fluo-8 fluorescence; hit rate 0.63% among 330,000;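 active means inhibition above that plate's mean sample inhibition plus 3 SD, cut at about 26% in these data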;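 further: 0% = ATP-challenged DMSO wells and 100% = DMSO wells without ATP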
#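 Test system: untransfected parental CHO cell line; also added: ATP stimulus; dosing: 5.6 µM, single dose; signal: calcium-sensitive Fluo-8 fluorescence; measure: percent inhibition of ATP-evoked calcium rise, normalized to controls; benchmarks: low control ATP plus DMSO, high control DMSO only; replication: one well per compound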
# TAAR1 agonist: human TAAR1 agonists, primary screen, Fluo-8 calcium fluorescence, CHO RD-HGA16 cells; Trace amine-associated receptor 1 (Homo sapiens), Q96RJ0; vehicle wells 0%, saturating PEA agonist 100%; activation, % at 3 µM; hit rate 0.99% among 360,000; AID 624467, 2012;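 active means activation above the mean activation of all test compounds in the run plus 3 SD, cut at about 38% in these data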
# Target sequence (Q96RJ0 whole entry, looked up): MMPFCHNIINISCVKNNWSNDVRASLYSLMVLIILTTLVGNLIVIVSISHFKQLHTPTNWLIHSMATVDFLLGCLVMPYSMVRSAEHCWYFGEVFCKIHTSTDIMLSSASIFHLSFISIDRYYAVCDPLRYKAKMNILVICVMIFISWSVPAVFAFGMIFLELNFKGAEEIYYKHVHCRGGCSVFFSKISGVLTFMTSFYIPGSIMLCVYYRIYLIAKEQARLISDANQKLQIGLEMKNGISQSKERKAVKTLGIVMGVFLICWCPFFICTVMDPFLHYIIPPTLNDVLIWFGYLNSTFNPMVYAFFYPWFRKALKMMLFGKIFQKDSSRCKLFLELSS
#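 Test system: RD-HGA16 (CHO) cells co-expressing Gα16 and hTAAR1 / Benchmarks: DMSO vehicle as 0%, PEA at EC100 as 100% / Repeats: no replicates (n 1) / Measure: % activation from peak over basal fluorescence ratio, DMSO-to-PEA scaled / Timing: 17-24 h plating, Fluo-8 75 min 37 °C, 30 min RT / Technique: kinetic Fluo-8 calcium fluorescence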
# TAAR1 antagonist: human TAAR1 antagonists, primary screen, Fluo-8 calcium fluorescence, CHO RD-HGA16 cells. hit rate 1.5% among 360,000. inhibition, % at 3 µM. antagonist. Trace amine-associated receptor 1 (Homo sapiens), Q96RJ0;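 active means inhibition above a per-plate cutoff, the mean inhibition of test compounds on that plate plus 3 SD, cut at about 49% in these data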;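 further: 0% = DMSO plus EC80 beta-PEA response and 100% = DMSO alone without agonist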
#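 Assay system: CHO-derived RD-HGA16 cells stably expressing human TAAR1 plus Gα16. Timing: 140 s kinetic read after compound, 140 s after agonist. Technique: kinetic Fluo-8 calcium fluorescence measurement. Measure: % inhibition of agonist calcium response.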
# GPR7 antag: GPR7 receptor antagonists, primary screen, cell-based, fluorescence, single concentration. GPR7-expressing cells, fluorescence antagonist assay. hit rate 1.1% among 290,000. inhibition, % at 4.4 µM; in the data active means inhibition above about 16%, passing the limit was not always enough;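 further: cells stimulated with the agonist NPW; 0% = agonist with vehicle and 100% = vehicle without agonist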
# OX1R antag-2: antagonists of human orexin 1 receptor (OX1R); Orexin/Hypocretin receptor type 1 (Homo sapiens), O43613; OX1R-expressing cells, FRET antagonist read-out; inhibition, % at 6.6 µM; hit rate 1.8% among 330,000; AID 485270, 2010; in the data active means inhibition mostly above about 38%, no sharp cut-off; inactive means mostly below about 40%;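 further: 0% = agonist challenge alone and 100% = reference antagonist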
# OX1R Fluo8 conf: OX1R (HCRTR1) antagonists, confirmation, fluorescence, CHO/OX1R cells, Fluo-8 calcium, orexin A. AID 492963, 2010. shares compounds with OX1R antag-1. inhibition, % at 5 µM. hit rate 38% among 1,100. orexin A calcium Fluo-8 fluorescence; in the data active means inhibition above about 29%;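 further: 0% = agonist challenge alone and 100% = reference antagonist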
# CHO Ca counter: ATP-evoked calcium inhibition in parental CHO, counter-screen for OX1R antagonist project, cell-based, fluorescence, CHO-K1, triplicate. shares compounds with OX1R antag-1. ATP-induced calcium, Fluo-8 fluorescence. inhibition, % at 5.6 µM. hit rate 9.3% among 1,100;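 active means inhibition above a per-plate limit, the mean inhibition of that plate's test compounds plus 3 SD, cut at about 25% in these data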;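 further: 0% = ATP challenge with DMSO and 100% = DMSO without ATP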
# OX1R HTRF confirm: OX1R (HCRTR1) antagonists, confirmation, cell-based, HTRF; shares compounds with OX1R antag-2; OX1R-expressing cells, HTRF antagonist assay; inhibition, % at 6.6 µM; hit rate 49% among 1,800; in the data active means inhibition above about 55%;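 further: CHO cells expressing OX1R stimulated with orexin A at about EC80; 0% = agonist challenge alone and 100% = reference antagonist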
# CHO-K1 HTRF cnt: signal inhibition in parental CHO-K1 cells, counter-screen for OX1R antagonist project, cell-based, HTRF; shares compounds with OX1R antag-2; HTRF counterscreen; inhibition, % at 6.6 µM; hit rate 48% among 1,800; AID 493232, 2011; in the data active means inhibition above about 17%;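 further: 0% = agonist challenge with vehicle and 100% = vehicle alone without agonist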
# TAAR1 ag conf: human TAAR1 agonists, retest of hits, confirmation, Fluo-8 calcium fluorescence, CHO RD-HGA16 cells; shares compounds with TAAR1 agonist; scaled: DMSO 0%, maximal phenethylamine 100%; activation, % at 3 µM; hit rate 82% among 2,400; AID 651783, 2012;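 active means activation above a cutoff set at the run's mean compound activation plus 3 SD, cut at about 39% in these data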
# Ga16 nonsel ag: nonselective calcium mobilization agonists, CHO-Ga16 cells, counter-screen for hTAAR1 agonist project, cell-based, fluorescence, CHO-Ga16 parental line | hit rate 50% among 2,400 | activation, % at 3 µM | shares compounds with TAAR1 agonist | Fluo-8 calcium fluorescence; normalized to maximal ATP response, DMSO zero;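 active means activation above the run cutoff, the mean activation over all tested wells plus 3 SD, cut at about 12% in these data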;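 further: 0% = DMSO wells and 100% = maximal ATP response on the peak over basal ratio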
# TAAR1 desens: TAAR1 desensitization by agonist hits, confirmation, counter-screen for TAAR1 agonist project, cell-based, fluorescence, tachyphylaxis | hit rate 46% among 2,400 | shares compounds with TAAR1 agonist | AID 651951, 2012 | CHO RD-HGA16 hTAAR1, Fluo-8 calcium, beta-PEA response inhibition | inhibition, % at 3 µM;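 active means inhibition above the run cutoff, the mean inhibition of all test compounds plus 3 SD, cut at about 49% in these data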;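 further: beta-PEA stimulus applied at its EC80; loss of beta-PEA calcium signal after compound pretreatment read as receptor desensitization; 0% = DMSO with beta-PEA at EC80 and 100% = DMSO alone without agonist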
# Ga16 nonsel ant: inhibition of ATP-evoked calcium response in CHO-Ga16 cells, counter-screen for TAAR1 agonist project, cell-based, fluorescence; CHO-Ga16 ATP-induced calcium, Fluo-8 fluorescence; inhibition, % at 3 µM; shares compounds with TAAR1 agonist; hit rate 39% among 2,400; AID 651952, 2012;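 active means inhibition above the plate's mean compound inhibition plus 3 SD, computed per plate, cut at about 22% in these data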;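 further: 0% = EC80 ATP with DMSO and 100% = DMSO wells without ATP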
# * hit, by the source's call; nt = no result shown; ! = not active in a repeat.
SMILES,OX1R antag-1,CHO parental Ca,TAAR1 agonist,TAAR1 antagonist,GPR7 antag,OX1R antag-2,OX1R Fluo8 conf,CHO Ca counter,OX1R HTRF confirm,CHO-K1 HTRF cnt,others
CCOC(=O)c1cncn1C(C)c1ccccc1 (configuration not stated),3,-1,1,-3,4,19,nt,nt,nt,nt,
COc1cccc(OP(=O)(Nc2ccccc2)Oc2cccc(OC)c2)c1,45*,-4,nt,nt,-9,60*,29*,0,47,0,
CCOP(=O)(OCC)C(NC(=O)c1cccc([N+](=O)[O-])c1)C(Cl)(Cl)Cl (configuration not stated),-22,-18,1,-4,-8,13,nt,nt,nt,nt,
CC(=NCCN(C)C)c1c(O)n(Cc2ccccc2)c(=O)[nH]c1=O,-21,-22,10,-5,-3,6,nt,nt,nt,nt,
COc1ccc(CCNC2CCCCCC2)cc1,-19,-10,4,2,-13,14,nt,nt,nt,nt,
CCCCCCn1c(=O)c(C(=O)Nc2ncccc2C)c(O)c2ccccc21,30,20,106*,74*,-7,13,0,6,nt,nt,TAAR1 ag conf=55*;Ga16 nonsel ag=30*;TAAR1 desens=48;Ga16 nonsel ant=35*
O=C(NC1CN2CCC1CC2)c1cc(Cl)c([N+](=O)[O-])c2nc[nH]c12 (configuration not stated),1,-13,2,6,-6,130*,nt,nt,49,83*,
O=c1[nH]c(O)c(/C=C2/C=CC(c3cc(Cl)ccc3Cl)=N2)c(=O)[nH]1,11,6,7,-5,2,7,nt,nt,nt,nt,
O=P(C(Cl)Cl)(N1CCCCC1)N1CCCCC1,-5,-8,5,16,-6,25,nt,nt,nt,nt,
COC(=O)CCCC(NC(=S)N1CC2C[C@@H](C1)Cn1c2cccc1=O)C(=O)OC (some centres not stated),5,4,1,2,0,10,nt,nt,nt,nt,
O=[N+]([O-])c1ccc(N2CCOCC2)c2ccncc12,-17,-12,2,-24,0,107*,nt,nt,47,65*,
COC(=O)C1=C(c2ccccc2OCc2ccccc2)C[C@@H]2CC[C@H]1N2C(=O)NCCOc1ccccc1Cl,62*,-11,23,33,nt,53*,33*,-10,70*,-2,
